Test results published in ChEMBL document CHEMBL6071141, “In vitro and in vivo evaluation of Bombesin-MMAE conjugates for targeted tumour therapy” (Eur J Med Chem, 2024).
Activity calls are given as the source filed them. The rule behind the calls is not given here. Numbered stars: 1 amine (or outer) side, 2 acyl side, 3 side chain; on linkers, the order of the positions; unused ones are H or OH. Bridge positions count the residues as written; N and C are the ends. Square brackets hold non-standard residues; d marks the D form. Peptide text beside a SMILES is read from it. I, II: the chains in the order shown. * marks the point of attachment. Hexanoyl(6-succinimido-3yl) = O=C1CC([*:1])C(=O)N1CCCCCC(=O)[*:2]; Dolaproine = CO[C@@H]([C@@H]1CCCN1)[C@@H](C)C(=O)O; X2 = O=C([C@H](CC1=CSC2C=CC=CC12)N[*:1])[*:2]; Dil = CC[C@H](C)[C@H](NC)[C@@H](CC(=O)O)OC; PABC = O=C(OCc1ccc(N[*:1])cc1)[*:2]; X3 = C[C@@H](N*)[C@@H](O)c1ccccc1; Cit = NC(=O)NCCC[C@H](N)C(=O)O; PEG4 = NCCOCCOCCOCCOCCC(=O)O; NMeV = CN[C@H](C(=O)O)C(C)C; Nle = CCCC[C@H](N)C(=O)O

Assays:
PC-3 [1] = assay: Antitumor activity against human PC-3 cells xenografted in mouse assessed as median survival day at 1 mg/kg, ip administration for 33 days; assay type: functional; settings: time 33 day
[2] = Biodistribution in liver of mouse xenografted with human PC-3 cells incubated for 24 hrs by LC-HRMS; assay type: ADME, organism-based; settings: in vivo
Outline: (§1)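 Mice bearing s.c. PC-3 tumours given a single i.p. dose of 2 mg/kg; 3 mice per time point, sampled at 1, 6 and 24 h. Blood, tumour, liver, kidneys, heart, lungs and pancreas pooled per group and homogenised in water (1:2 w/v); supernatants analysed for MMAE by LC-HRMS; expressed as %ID/g.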

PC-3 [3] = assay: Antitumor activity against human PC-3 cells xenografted in mouse assessed as reduction in tumour volume relative to control; assay type: functional; parameters: scale not given: the % may be the effect or the level left
Outline: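 Acute study in mice bearing subcutaneous PC-3 tumours. Single i.p. dose (0.1 mL) 9 days after inoculation, at a mean tumour volume of 62 mm³. Eight per group, randomized. Conjugates at 2 mg/kg MMAE-content, free MMAE at 1 mg/kg, in 5 % DMSO in water; solvent controls. Calliper volume V = ab²×π/6. Sacrifice at 20 % weight loss or 2000 mm³.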

[4] = Biodistribution in mouse pancreas xenografted with human PC-3 cells by LC-HRMS relative to control; assay type: ADME, organism-based; settings: in vivo
[5] = Cytotoxicity against human MDA-MB-231 cells assessed as inhibition of cell growth incubated for 72 hrs and followed by treated with compound continued incubation for further 72 hrs (double treatment) after retreatment of compound by CellTiter 96 aqueous assay; assay type: toxicity, cell-based
Outline: (§2)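 PC-3 or MDA-MB-231 cells were treated the day after seeding with serial dilutions, from 2000 nM for conjugates and 100 nM for MMAE, for 72 h. Then the assay was stopped, or run 72 h more after a medium change (single) or re-treatment (double). Controls got 0.05 % DMSO. Read-out was MTS absorbance at 490 nm after 90 min. IC50 by non-linear regression; ≥2 experiments, triplicates.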

[6] = Biodistribution in mouse pancreas xenografted with human PC-3 cells assessed as parent compound by LC-HRMS; assay type: ADME, organism-based; settings: in vivo; outline: as §1
[7] = Cytotoxicity against human PC-3 cells assessed as inhibition of cell growth incubated for 72 hrs and followed by treated with compound continued incubation for further 72 hrs (double treatment) after retreatment of compound by CellTiter 96 aqueous assay; assay type: toxicity, cell-based; outline: as §2
[8] = Cytotoxicity against human cells MDA-MB-231 assessed as inhibition of cell growth incubated for 72 hrs by CellTiter 96 aqueous assay; assay type: toxicity, cell-based; settings: MDA-MB-231 cells; outline: as §2
PC-3 [9] = assay: Antitumor activity against human PC-3 cells xenografted with mouse assessed as median survival days at 1 mg/kg, ip (reference value: 33 days)
[10] = Cytotoxicity against human PC-3 cells assessed as inhibition of cell growth incubated with compound for 72 hrs followed by further incubated for 72 hrs (single treatment) by CellTiter 96 aqueous assay; assay type: toxicity, cell-based; outline: as §2
[11] = Cytotoxicity against human MDA-MB-231 cells assessed as inhibition of cell growth incubated with compound for 72 hrs followed by further incubated for 72 hrs (single treatment) by CellTiter 96 aqueous assay; assay type: toxicity, cell-based; outline: as §2
[12] = Cytotoxicity against human PC-3 cells assessed as inhibition of cell growth incubated for 72 hrs by CellTiter 96 aqueous assay; assay type: toxicity, cell-based; outline: as §2
[13] = Biodistribution in mouse xenografted with human PC-3 cells assessed as tumour environment incubated for 24 hrs by LC-HRMS; assay type: ADME, organism-based, Neoplasm; settings: in vivo
Outline: (§3)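 Mice bearing PC-3 xenografts received a single 2 mg/kg i.p. dose. Blood, tumour, liver, kidneys, heart, lungs and pancreas were collected at 1, 6 and 24 h and pooled per group. Tissues were homogenised in water (1:2 w/v) and centrifuged. Released MMAE was measured by LC-HRMS and expressed as %ID/g (n = 3).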

[14] = Biodistribution in kidney mouse xenografted with human PC-3 cells incubated for 24 hrs by LC-HRMS; assay type: ADME, organism-based; settings: in vivo; outline: as §1
[15] = molecular target: T1, Gastrin-releasing peptide receptor (Homo sapiens, UniProt P30550); assay: Displacement of 125 I- [Tyr4] from bombesin receptor 2 in human PC-3 cells assessed as inhibition by radioligand displacement assay; assay type: cell-based
T1 sequence (P30550 whole entry): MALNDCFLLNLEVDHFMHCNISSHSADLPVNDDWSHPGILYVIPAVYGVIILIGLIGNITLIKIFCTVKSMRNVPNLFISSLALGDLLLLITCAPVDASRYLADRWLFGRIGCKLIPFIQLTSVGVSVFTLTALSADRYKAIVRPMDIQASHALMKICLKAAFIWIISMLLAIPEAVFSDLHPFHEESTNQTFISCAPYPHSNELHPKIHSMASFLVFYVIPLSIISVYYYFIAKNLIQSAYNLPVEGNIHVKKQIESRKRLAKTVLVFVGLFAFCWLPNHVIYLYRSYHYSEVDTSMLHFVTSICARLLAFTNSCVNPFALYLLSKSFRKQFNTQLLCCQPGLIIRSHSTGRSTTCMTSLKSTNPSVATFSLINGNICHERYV
Outline: (§4)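 Competition binding on membrane preparations from PC-3 or MDA-MB-231 cells against ¹²⁵I-[Tyr⁴]-bombesin, with conjugates at 10 μM–10 pM. IC50 was taken as the concentration giving 50 % inhibition of tracer binding.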

[16] = Drug uptake in mouse pancreas at ip administration xenografted with human PC-3 cells measured upto 24 hrs by LC-HRMS; assay type: ADME, organism-based; settings: in vivo; outline: as §3
[17] = Drug uptake in mouse lungs at ip administration xenografted with human PC-3 cells measured upto 24 hrs by LC-HRMS; assay type: ADME, organism-based, Lung; settings: in vivo; outline: as §3
[18] = molecular target: T1, Gastrin-releasing peptide receptor; assay: Displacement of 125 I- [Tyr4] from bombesin receptor 2 in human MDA-MB-231 cells assessed as inhibition by radioligand displacement assay; assay type: cell-based; outline: as §4
[19] = Drug uptake in mouse heart at ip administration xenografted with human PC-3 cells measured upto 24 hrs by LC-HRMS; assay type: ADME, organism-based; settings: in vivo; outline: as §3
[20] = Drug uptake in mouse liver at ip administration xenografted with human PC-3 cells measured upto 24 hrs by LC-HRMS; assay type: ADME, organism-based; settings: in vivo; outline: as §3
[21] = Drug uptake in mouse kidney at ip administration xenografted with human PC-3 cells measured upto 24 hrs by LC-HRMS; assay type: ADME, organism-based; settings: in vivo; outline: as §3
[22] = Drug uptake in mouse blood at ip administration xenografted with human PC-3 cells measured upto 24 hrs by LC-HRMS; assay type: ADME, organism-based; settings: in vivo; outline: as §3
PC-3 [23] = assay: Antitumor activity against human PC-3 cells xenografted with mouse assessed as median survival days at 2 mg/kg, ip (reference value: 33 days)
PC-3 [24] = assay: Antitumor activity against human PC-3 cells xenografted in mouse assessed as inhibition in tumour growth at 0.5 mg/kg, ip administered upto 23 days; assay type: functional, organism-based; settings: time <= 23.0 day
Outline: (§5)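 Chronic study in mice bearing subcutaneous PC-3 tumours. Dosing began 8 days after cell inoculation, at a mean tumour volume of 93 mm³. Seven per group, randomized. Four i.p. doses (0.1 mL) on days 8, 11, 16 and 23 of 0.5 mg/kg MMAE-content, in 5 % DMSO in water for injection; controls got solvent. Tumour volume by calliper, V = ab²×π/6.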

PC-3 [25] = assay: Antitumor activity against human PC-3 cells xenografted in mouse assessed as reduction in tumour size at 0.5 mg/kg, ip administered upto 23 days relative to control; assay type: functional; parameters: scale not given: the % may be the effect or the level left; settings: time <= 23 day; outline: as §5
[26] = Toxicity in mouse xenografted with human PC-3 cells assessed as body weight loss at 1 mg/kg, ip administered relative to control; assay type: organism-based; settings: in vivo, 2 mg/kg, in the assay text read “2 mg/kg” for “1 mg/kg”
Outline: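 Toxicity in mice bearing subcutaneous PC-3 tumours after a single i.p. dose 9 days post-inoculation. Free drug at 1 mg/kg, conjugates at 2 mg/kg MMAE-content, in 5 % DMSO in water; solvent controls; eight per group. Body weight followed periodically. Endpoint at 20 % weight loss; behaviour (activity, coat, stool, paleness) also scored.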

[27] = Toxicity in mouse xenografted with human PC-3 cells assessed as change in body weight at 0.2 mg/kg, ip administered upto 23 days; assay type: organism-based; settings: in vivo, 0.5 mg/kg, 552 h, in the assay text read “0.5 mg/kg” for “0.2 mg/kg”
Outline: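 Chronic dosing in mice bearing PC-3 xenografts. Free MMAE at 0.2 mg/kg (conjugates at 0.5 mg/kg MMAE-content), i.p. in 5 % DMSO in water on days 8, 11, 16 and 23 after inoculation. Seven per group; solvent controls. Body weight measured at the start and at periodic intervals.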

[28] = Toxicity in mouse xenografted with human PC-3 cells assessed as effect on liver 0.5 mg/kg, ip administered upto 23 days; settings: in vivo, 552 h
PC-3 [29] = assay: Antitumor activity against human PC-3 cells xenografted in mouse assessed as reduction in tumour weight at 0.5 mg/kg, ip administered upto 23 days relative to control; assay type: functional; parameters: scale not given: the % may be the effect or the level left; settings: time <= 23 day

Compound | Activity (PC-3 [3]) [%] | IC50 at 144 h [5] [nM] | IC50 at 144 h [7] [nM] | IC50 at 72 h [8] [nM] | IC50 at 144 h [10] [nM] | IC50 at 144 h [11] [nM] | IC50 at 72 h [12] [nM] | Drug uptake [13] | IC50 [15] [nM] | IC50 [18] [nM] | also measured
CC[C@H](C)[C@@H]([C@@H](CC(=O)N1CCC[C@H]1[C@H](OC)[C@@H](C)C(=O)N[C@H](C)[C@@H](O)c1ccccc1)OC)N(C)C(=O)[C@@H](NC(=O)[C@@H](NC)C(C)C)C(C)C (H-[NMeV]V[Dil][Dolaproine]-X3) | 15.9 | 0.2 | 0.3 | 10.1 | 0.4 | 0.2 | 3.4 | Active | – | – | Survival (PC-3 [1]): 24.5 days; Drug uptake [2]: Active; Drug uptake [4]: 3.55%; Drug uptake [6]: 10.1%; Survival (PC-3 [9]): 24.5 days; Drug uptake [14]: Active
CCCC[C@H](NC(=O)[C@H](CC(C)C)NC(=O)[C@H](Cc1c[nH]cn1)NC(=O)CNC(=O)[C@@H](NC(=O)[C@H](C)NC(=O)[C@H](CC1=CSC2C=CC=CC12)NC(=O)[C@H](CCC(N)=O)NC(=O)[C@H](CC(N)=O)NC(=O)CCOCCOCCOCCOCCNC(=O)[C@H](CSC1CC(=O)N(CCCCCC(=O)N[C@@H](CCC(=O)O)C(=O)N[C@H](C(=O)N[C@@H](CCCNC(N)=O)C(=O)Nc2ccc(COC(=O)N(C)[C@H](C(=O)N[C@H](C(=O)N(C)[C@@H]([C@@H](C)CC)[C@@H](CC(=O)N3CCC[C@H]3[C@H](OC)[C@@H](C)C(=O)N[C@H](C)[C@@H](O)c3ccccc3)OC)C(C)C)C(C)C)cc2)C(C)C)C1=O)NC(C)=O)C(C)C)C(N)=O (stereo not given in full) (I: Ac-C[PEG4]NQ[X2]AVGHL[Nle]-NH2 / II: EV[Cit][PABC][NMeV]V[Dil][Dolaproine]-X3; linker I:1-II:N via Hexanoyl(6-succinimido-3yl)) | – | 46.4 | 11.8 | 501 | 15.6 | 48.7 | 53.9 | – | 93.6 | 106 | Drug uptake [16]: Not Active; Drug uptake [17]: Not Active; Drug uptake [19]: Not Active; Drug uptake [20]: Not Active; Drug uptake [21]: Not Active; Drug uptake [22]: Not Active
CC[C@H](C)[C@@H]([C@@H](CC(=O)N1CCC[C@H]1[C@H](OC)[C@@H](C)C(=O)N[C@H](C)[C@@H](O)c1ccccc1)OC)N(C)C(=O)[C@@H](NC(=O)[C@H](C(C)C)N(C)C(=O)OCc1ccc(NC(=O)[C@H](CCCNC(N)=O)NC(=O)[C@@H](NC(=O)[C@H](CCC(=O)O)NC(=O)CCCCCN2C(=O)CC(SC[C@H](NC(C)=O)C(=O)NCCOCCOCCOCCOCCC(=O)N[C@H](Cc3ccccc3)C(=O)N[C@@H](CCC(N)=O)C(=O)N[C@@H](CC3=CSC4C=CC=CC34)C(=O)N[C@@H](C)C(=O)N[C@H](C(=O)NCC(=O)N[C@@H](Cc3c[nH]cn3)C(=O)N[C@@H](CC(C)C)[C@@H](O)CC(=O)N[C@@H](CC(C)C)C(N)=O)C(C)C)C2=O)C(C)C)cc1)C(C)C (stereo not given in full) | 34.2 | 39.9 | 4 | 299 | 6 | 41 | 29.3 | Active | 58.2 | 70.4 | Survival (PC-3 [23]): 42 days; Activity (PC-3 [24]): Active; Activity (PC-3 [25]): 48%; Activity [26]: < 20%; Activity [27]: Toxic; Activity [28]: Non-Toxic; Activity (PC-3 [29]): 26%
